From ChEMBL document CHEMBL3352185, “Design, synthesis, and antibacterial properties of dual-ligand inhibitors of acetyl-CoA carboxylase” (2014)
Converted amounts (≈) assume the structure as drawn. The source made the active and inactive calls. No cut-off for these calls is given here.

What was measured:
[1] = tested on: Escherichia coli; experiment: Antibacterial activity against Escherichia coli D21 IpxC101 deletion mutant after 18 to 24 hrs by two-fold broth microdilution method; assay type: functional
How it was run: (§1)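 CLSI broth microdilution in cation-adjusted Mueller Hinton (MHII) broth. Strains streaked on agar and grown overnight at 35 °C. […] Value is the MIC.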

[2] = tested on: Escherichia coli; experiment: Antibacterial activity against wild type Escherichia coli D21 after 18 to 24 hrs by two-fold broth microdilution method; assay type: functional; how it was run: as §1
[3] = tested on: Pseudomonas aeruginosa; experiment: Antibacterial activity against wild type Pseudomonas aeruginosa PAO1 after 18 to 24 hrs by two-fold broth microdilution method; assay type: functional; how it was run: as §1
[4] = tested on: Escherichia coli; experiment: Antibacterial activity against Escherichia coli D21 IpxC101/tolC deletion mutant after 18 to 24 hrs by two-fold broth microdilution method; assay type: functional; how it was run: as §1
[5] = tested on: Staphylococcus epidermidis; experiment: Antibacterial activity against wild type Staphylococcus epidermidis ATCC 35984 after 18 to 24 hrs by two-fold broth microdilution method; assay type: functional
How it was run: (§2)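 MICs were determined by CLSI broth microdilution in cation-adjusted Mueller Hinton (MHII) broth. Organisms were first streaked on agar and grown overnight at 35 °C. Compounds were dissolved in 100% DMSO and tested as 2-fold serial dilutions. A standardized inoculum was incubated with compound for 18−24 h at 35 °C. The norA strain is an otherwise isogenic S. aureus carrying a gain-of-function NorA mutation.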

[6] = tested on: Enterococcus faecalis; experiment: Antibacterial activity against wild type Enterococcus faecalis ATCC 29212 after 18 to 24 hrs by two-fold broth microdilution method; assay type: functional; how it was run: as §2
[7] = tested on: Escherichia coli; experiment: Antibacterial activity against Escherichia coli D21 tolC deletion mutant after 18 to 24 hrs by two-fold broth microdilution method; assay type: functional; how it was run: as §1
[8] = tested on: Escherichia coli; experiment: Inhibition of Escherichia coli acetyl-CoA carboxylase
How it was run: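 Purified ACC complex was assayed by PK/LDH-coupled NADH oxidation in 100 mM HEPES pH 8.0, with 20 mM MgCl2 and 15 mM bicarbonate. One series varied ATP (0.8–56 μM) at 0.2 mM acetyl-CoA; the other varied acetyl-CoA (50–1000 μM) at 5 μM ATP. Each series was run at fixed increasing inhibitor levels. Kis and Kii came from fits to competitive or noncompetitive rate equations.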

[9] = tested on: Escherichia coli; experiment: Competitive inhibition of Escherichia coli acetyl-CoA carboxylase using acetyl-CoA as substrate in presence of ATP
How it was run: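 ACC holoenzyme activity was measured with a pyruvate kinase/lactate dehydrogenase coupled assay. Mix: 0.5 mM phosphoenolpyruvate, 0.2 mM NADH, 20 mM MgCl2, 15 mM bicarbonate, 100 mM HEPES pH 8.0. ATP was fixed at 5 μM, acetyl-CoA was varied from 50 to 1000 μM, and inhibitor was used at fixed increasing concentrations. Initial velocities were fitted to a competitive equation to give Kis.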

[10] = tested on: Escherichia coli; experiment: Antibacterial activity against moiramide-resistant Escherichia coli D21 tolC deletion mutant after 18 to 24 hrs by two-fold broth microdilution method; assay type: functional; how it was run: as §1
[11] = tested on: Pseudomonas aeruginosa; experiment: Antibacterial activity against Pseudomonas aeruginosa PAO1 mexAB/mexCD/mexXY/mexHI/opmH deletion mutant after 18 to 24 hrs by two-fold broth microdilution method
[12] = tested on: Escherichia coli; experiment: Ratio of MPC for Escherichia coli D21 tolC deletion mutant to MIC for Escherichia coli D21 tolC deletion mutant; assay type: functional
How it was run: (§3)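 Single-step selection on MHII agar: compound added to molten agar cooled to 55 °C, at 2-fold increasing concentrations. Overnight MHII broth culture of E. coli tolC concentrated by centrifugation; 4 × 10^9 CFU plated per plate, CFU counted by serial dilution. Plates monitored for resistant colonies. MPC is the lowest consecutive concentration fully suppressing resistant mutants. Ratio is MPC to broth microdilution MIC.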

[13] = tested on: Escherichia coli; experiment: Selectivity ratio of MIC for moiramide-resistant Escherichia coli D21 tolC deletion mutant to MIC for Escherichia coli D21 tolC deletion mutant; assay type: functional
[14] = tested on: Escherichia coli; experiment: Antibacterial activity against Escherichia coli D21 tolC deletion mutant assessed as mutant prevention concentration after 18 to 24 hrs by two-fold broth microdilution method; assay type: functional; how it was run: as §3
[15] = tested on: Staphylococcus aureus; experiment: microbe, parasite or virus in culture; details: ATCC 29213
[16] = tested on: Staphylococcus aureus; experiment: Selectivity ratio of MIC for moiramide-resistant Staphylococcus aureus ATCC 29213 to MIC for Staphylococcus aureus ATCC 29213; assay type: functional
[17] = tested on: Staphylococcus aureus; experiment: microbe, parasite or virus in culture; details: ATCC 29213; remark: listed apart in the source
[18] = tested on: Staphylococcus aureus; experiment: Antibacterial activity against moiramide-resistant Staphylococcus aureus ATCC 29213 after 18 to 24 hrs by two-fold broth microdilution method; assay type: functional; how it was run: as §1
[19] = tested on: Escherichia coli; experiment: Competitive inhibition of Escherichia coli biotin carboxylase
[20] = tested on: Escherichia coli; experiment: Non competitive inhibition of Escherichia coli acetyl-CoA carboxylase using acetyl-CoA as substrate in presence of ATP
[21] = tested on: Escherichia coli; experiment: Antibacterial activity against Escherichia coli JM109 at 1 to 100 uM after 4 hrs by UV-Vis spectrophotometry; assay type: functional, organism-based
How it was run: (§4)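 E. coli JM109 was grown overnight in LB at 37 °C, then diluted into fresh LB tubes. Tubes received compound from a DMSO stock at final 1, 10, 50 or 100 μM, with or without polymyxin B nonapeptide at final 0.5, 1, 5 or 10 μg/mL. Tubes were incubated 4 h at 37 °C and growth was read as absorbance at 600 nm.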

[22] = tested on: Escherichia coli; experiment: Antibacterial activity against Escherichia coli JM109 at 1 to 100 uM after 4 hrs by UV-Vis spectrophotometry in presence of PBMN; assay type: functional, organism-based; how it was run: as §4

| Compound | MIC [1] [µg/mL] | MIC [2] [µg/mL] | MIC [3] [µg/mL] | MIC [4] [µg/mL] | MIC [5] [µg/mL] | MIC [6] [µg/mL] | Kis [9] [nM] | MIC [10] [µg/mL] | MIC [11] [µg/mL] | Ratio [12] | Activity [14] [mg/L] | MIC [15] [µg/mL] | MIC [17] [µg/mL] | MIC [18] [µg/mL] | MIC ([7]; Escherichia coli, D21) [µg/mL] | Kii [20] [nM] | Kis [20] [nM] | also measured |
| --- | --- | --- | --- | --- | --- | --- | --- | --- | --- | --- | --- | --- | --- | --- | --- | --- | --- | --- |
| GENTAMICIN | 0.12 | 0.1 | 2 | < 0.03 | 8 | 8 |  |  |  |  |  |  |  |  |  |  |  | MIC [7]: 0.24 µg/mL |
| C/C=C/C=C/C(=O)N[C@@H](CC(=O)N[C@H](C(=O)[C@@H]1C(=O)NC(=O)[C@H]1C)C(C)C)c1ccccc1 | 4 (≈ 8.82 µM) | > 64 | > 64 | 0.5 (≈ 1.1 µM) | 0.24 (≈ 0.529 µM) | 8 (≈ 17.6 µM) | 7.9 | 4 (≈ 8.82 µM) | 8 (≈ 17.6 µM) | 32 | 16 | 1 (≈ 2.2 µM) | 4 (≈ 8.82 µM) | 8 (≈ 17.6 µM) | 0.5 (≈ 1.1 µM) |  |  | INH [8]: 5 nM; Ratio [13]: 8; Ratio [16]: 8 |
| NC[C@H]1O[C@H](O[C@H]2[C@H](O)[C@@H](O[C@H]3O[C@H](CO)[C@@H](O)[C@H](N)[C@H]3O)[C@H](N)C[C@@H]2N)[C@H](O)[C@@H](O)[C@@H]1O [KANAMYCIN] | 1 (≈ 2.06 µM) | 2 (≈ 4.13 µM) | 128 (≈ 264 µM) | 0.5 (≈ 1.03 µM) | > 128 | 31 (≈ 64 µM) |  | 0.5 (≈ 1.03 µM) | 64 (≈ 132 µM) |  |  | 4 (≈ 8.26 µM) | 4 (≈ 8.26 µM) | 2 (≈ 4.13 µM) | 2 (≈ 4.13 µM) |  |  |  |
| Nc1ncc(C(=O)N(Cc2ccccc2)Cc2ccccc2)o1 |  | > 64 | > 64 | 16 (≈ 52.1 µM) | > 64 | > 64 |  | 8 (≈ 26 µM) |  | >8 | >128 | > 64 | > 64 |  | 16 (≈ 52.1 µM) | 900 | 400 | Kis [19]: 0.8 µM |
| CC(C)[C@H](NC(=O)C[C@H](NC(=O)CCCCCCCCCCCCCCCOc1ccc(CN(Cc2ccccc2)C(=O)c2cnc(N)o2)cc1)c1ccccc1)C(=O)[C@@H]1C(=O)NC(=O)[C@H]1C |  | > 64 | > 64 |  | > 64 | > 64 | 5.2 |  |  |  |  | > 64 | > 64 |  |  | 33.7 | 28.7 | Activity [21]: inactive; Activity [22]: Active |
| CO[C@H]1/C=C/O[C@@]2(C)Oc3c(C)c(O)c4c(O)c(c(/C=N/N5CCN(C)CC5)c(O)c4c3C2=O)NC(=O)/C(C)=C\C=C\[C@H](C)[C@H](O)[C@@H](C)[C@@H](O)[C@@H](C)[C@H](OC(C)=O)[C@@H]1C [RIFAMPIN] | 0.06 (≈ 0.0729 µM) | 31 (≈ 37.7 µM) | 31 (≈ 37.7 µM) | 0.5 (≈ 0.608 µM) | ≤ 0.03 | 0.5 (≈ 0.608 µM) |  |  | 31 (≈ 37.7 µM) | >8 | >64 | ≤ 0.03 | ≤ 0.03 |  | 8 (≈ 9.72 µM) |  |  | Activity [7]: >64 mg/L |
| O=C(N[C@H](CO)[C@H](O)c1ccc([N+](=O)[O-])cc1)C(Cl)Cl [CHLORAMPHENICOL] | 4 (≈ 12.4 µM) | 8 (≈ 24.8 µM) | > 64 | 1 (≈ 3.09 µM) | 8 (≈ 24.8 µM) | 8 (≈ 24.8 µM) |  |  | 2 (≈ 6.19 µM) |  |  | 8 (≈ 24.8 µM) | 8 (≈ 24.8 µM) |  | 1 (≈ 3.09 µM) |  |  |  |
| CC(C)[C@H](NC(=O)C[C@H](NC(=O)CCCCCCCOc1ccc(CN(Cc2ccccc2)C(=O)c2cnc(N)o2)cc1)c1ccccc1)C(=O)[C@@H]1C(=O)NC(=O)[C@H]1C |  | > 64 | > 64 | 4 (≈ 4.96 µM) | 1 (≈ 1.24 µM) | 4 (≈ 4.96 µM) | 5.5 | 16 (≈ 19.8 µM) |  | 8 | 64 | 4 (≈ 4.96 µM) | 4 (≈ 4.96 µM) | > 64 | 8 (≈ 9.91 µM) | 9.6 | 16.9 |  |
